# A selection: hits, their analogues and other compounds. The true share with any hit is near 4%.
# TAAR1 antagonist: antagonists of human TAAR1 | CHO RD-HGA16 TAAR1, Fluo-8 calcium fluorescence, antagonist | inhibition, % at 3 µM | actives 1.5% (n = 360,000) | AID 624466;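 active = inhibition above a per-plate cutoff, the mean inhibition of test compounds on that plate plus 3 SD, cut at about 49% in these data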;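 also: 0% = DMSO plus EC80 beta-PEA response and 100% = DMSO alone without agonist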
#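 Assay system: RD-HGA16 CHO cells with stable hTAAR1 and Gα16 / Reagent: EC80 β-phenethylamine stimulus / Doses: 3 µM, single point / Timing: dye loading 75 min at 37 °C, then 30 min room temperature / Measured by: Fluo-8 intracellular calcium dye fluorescence, real-time kinetic reads / Controls: vehicle wells and EC80 agonist wells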
# TAAR1 ag: human TAAR1 agonism. activation, % at 3 µM. actives 0.99% (n = 360,000). CHO RD-HGA16 TAAR1, Fluo-8 calcium fluorescence; vehicle wells 0%, saturating PEA agonist 100%. Q96RJ0;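 active = activation above the mean activation of all test compounds in the run plus 3 SD, cut at about 38% in these data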
#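 Benchmarks: low control DMSO, high control PEA (EC100); System: CHO RD-HGA16 cells carrying human TAAR1 plus Gα16; Detection: Fluo-8 fluorescence, 5 s baseline then 140 s kinetic read; Schedule: 17-24 h plating, Fluo-8 75 min 37 °C, 30 min RT; Read-out basis: % activation from peak over basal fluorescence ratio, DMSO-to-PEA scaled.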
# OX1R antag-1: antagonists of human orexin 1 receptor (OX1R). O43613. OX1R-expressing cells, FRET antagonist read-out. actives 1.8% (n = 330,000). AID 485270. inhibition, % at 6.6 µM; in the data active = inhibition mostly above about 38%, no sharp cut-off; inactive = mostly below about 40%;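 also: 0% = agonist challenge alone and 100% = reference antagonist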
# Target sequence (O43613 whole entry, looked up): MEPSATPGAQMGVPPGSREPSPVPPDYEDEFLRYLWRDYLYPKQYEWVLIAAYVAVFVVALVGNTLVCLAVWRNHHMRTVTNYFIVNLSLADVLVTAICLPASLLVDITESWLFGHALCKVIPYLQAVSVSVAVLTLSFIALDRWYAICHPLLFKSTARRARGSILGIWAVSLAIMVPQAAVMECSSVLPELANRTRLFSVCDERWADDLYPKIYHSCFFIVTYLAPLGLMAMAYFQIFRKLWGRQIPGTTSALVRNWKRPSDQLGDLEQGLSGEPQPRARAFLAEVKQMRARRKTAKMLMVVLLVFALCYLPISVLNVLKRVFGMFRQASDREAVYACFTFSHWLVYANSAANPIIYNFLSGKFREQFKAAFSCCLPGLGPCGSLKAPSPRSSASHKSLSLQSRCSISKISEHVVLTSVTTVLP
# OX1R antag-2: blocks the human orexin 1 receptor | CHO/OX1R cells, Fluo-8 calcium fluorescence, orexin A | inhibition, % at 5 µM | actives 0.43% (n = 330,000) | AID 434989;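 active = inhibition above its plate's threshold, mean inhibition of all tested compounds on the plate plus 3 SD, cut at about 37% in these data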;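 also: 0% = orexin A challenge wells and 100% = SB-334867-A antagonist wells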
# CHO parental Ca: signal in parental CHO cells, OX1R antagonist counter-screen; actives 0.63% (n = 330,000); inhibition, % at 5.6 µM; parental CHO-K1, ATP-induced calcium, Fluo-8 fluorescence; AID 463079;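 active = inhibition above that plate's mean sample inhibition plus 3 SD, cut at about 26% in these data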;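 also: 0% = ATP-challenged DMSO wells and 100% = DMSO wells without ATP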
#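 Assay system: untransfected parental CHO cell line. Also added: ATP agonist challenge. Dosing: one dose, 5.6 µM nominal. Measured by: Fluo-8 fluorescence. Read-out: % inhibition. Benchmarks: ATP wells versus no-ATP DMSO wells. Repeats: no replicates.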
# The depositor's hits bear a star; x = not tested or not shown.
SMILES,TAAR1 antagonist,TAAR1 ag,OX1R antag-1,OX1R antag-2,CHO parental Ca
CCCCNC(=S)Nc1ccc(C(F)(F)F)cc1,2.8,2.5,64.6,28.7,71.5*
COc1ccc(OC)c2sc(NC(=O)c3cccc(N4C(=O)CCC4=O)c3)nc12,0.7,5.4,11.1,-7.2,-5.2
CC(C)COc1ccc(S(=O)(=O)NNC(=O)c2cc3ccccc3o2)cc1,5.6,4.0,29.3,25.6,43.0*
COC(=O)[C@]12C[C@H](CC(=O)NCc3cccs3)C(=O)N(CCC3=CCCCC3)C1=C[C@H](C(C)(C)C)O[C@@H]2C,-28.7,-1.5,x,x,x
C[C@@H](C(=O)Nc1ccc2ccccc2c1)[C@@H]1C[C@@]1(C)[C@@H](NC(=O)c1ccccc1)c1ccccc1,4.8,10.4,21.3,-19.1,-14.1
CCc1ccc(N2C=C(C(=O)OC)C(c3ccc(OC)cc3)C(C#N)=C2N)cc1 (stereo not given),59.1*,-0.8,x,x,x
Cc1cc(/C=N/NC(=O)c2cc3ccccc3o2)c(C)n1C,53.7*,10.8,33.5,-17.5,-11.5
COc1ccc(NC(=O)C2CCCN2S(=O)(=O)c2cccc3cccnc23)c(OC)c1 (stereo not given),-18.9,1.1,13.2,-29.6,-11.2
CCN(CC)CCNC(=O)C1(O)c2cc(Br)ccc2NC(=O)N1c1c(F)cccc1F (stereo not given),-10.6,3.5,-4.5,-15.5,6.0
Cc1cc2ccccn2c1C(=O)c1ccncc1,-14.5,2.5,32.2*,0.6,2.7
C/C(=N\OCC(=O)NC(C)C)c1cccs1,-15.9,2.9,4.8,-14.9,13.1
CCCc1cc(=O)[nH]c(SCC(=O)Nc2sccc2C#N)n1,-15.0,-0.6,x,x,x
C=CC[C@@H](CC(=O)N[C@H](CO)Cc1ccccc1)C(=O)N[C@@H](COC(=O)[C@H](CC=C)CC(=O)OC(C)(C)C)Cc1ccccc1,50.3*,13.1,12.2,8.8,-18.3
O=C(Nc1ccccc1)OC[C@@H]1CSCCS(=O)(=O)N1,5.0,1.4,x,x,x
CC(C)(C)c1cc[n+](-c2[nH]c(=O)sc2/C=N/N=C(\[O-])c2cccnc2)cc1,-15.9,1.8,58.1*,-5.7,-11.5
Cc1cc(-c2ccc([N+](=O)[O-])cc2)nc2ccccc12,-19.6,0.6,29.0,-22.2,-17.3
O=C(COc1ccc(F)cc1Cl)Nc1ccccc1C(=O)N1CCCCC1,-36.6,3.3,25.1,-35.4,98.9*
Cc1ccc(S(=O)(=O)n2ccc3c(OCCOCCNCc4ccc(F)cc4)cccc32)cc1,39.6,23.0,-0.6,24.8,39.0*
O=C(COc1ncnc2cc([N+](=O)[O-])ccc12)NC(=O)NC1CCCCC1,-1.8,40.6*,18.9,-7.0,-12.8
CC1CN(C(=O)c2cc(-c3ccc(Cl)s3)nc3ccccc23)CC(C)O1 (stereo not given),10.8,-1.1,7.8,-26.0,-23.6
Cc1ccc(S(=O)(=O)N(C)C)cc1NC(=O)Nc1c(-c2ccccc2)noc1C,-24.0,0.3,8.8,-23.8,-21.2
O=C(NCc1ccc(Cl)cc1)c1ccccc1CCc1ccccc1,39.3,3.8,32.5,-19.8,-17.3
CC(Oc1ccccc1)C(=O)Nc1ccc(C(N)=O)cc1 (stereo not given),2.0,12.4,7.6,10.0,-4.2
CN(C1=C(NC(=O)c2ccccc2)C(=O)c2ccccc2C1=O)C1CCS(=O)(=O)C1 (stereo not given),13.3,8.9,84.8*,-18.6,-9.7
CCOC(=O)C1CCCN(CC(=O)Nc2nc(-c3ccccc3)cs2)C1 (stereo not given),19.5,3.5,13.8,-18.9,-27.0
SMILES,TAAR1 antagonist,TAAR1 ag,OX1R antag-1,OX1R antag-2,CHO parental Ca
COc1cccc2cc(C(=O)CS(=O)(=O)c3ccc(Cl)cc3)c(=O)oc12,-2.8,14.5,42.7*,-18.5,-15.9
O=C(NCC1CCCN(C(=O)CN2CCCCC2)C1)c1ccccc1Cl (stereo not given),-24.1,2.4,13.1,-21.9,4.3
O=C1CCCC(O)=C1N=Nc1cccc(C(=O)O)c1,0.1,1.3,69.6*,-19.0,8.3
CCCNC(=O)c1ccc2c(c1)S(=O)(=O)c1ccccc1C2=O,-1.6,1.7,74.1*,-25.4,-13.2
COc1ccccc1-c1ccc(SCc2cccc(C)c2)nn1,9.8,0.8,18.5,14.2,47.9*
CCCCNC(=O)C1C(c2ccc(OC)cc2)=Nc2ccccc2N1C(=O)c1cccnc1 (stereo not given),-13.6,0.0,x,x,x
CN(CC(=O)Nc1ccc2c(c1)CCC2)CC(=O)Nc1ccccc1Br,-4.2,6.2,39.5*,-5.8,-15.0
COc1ccc(S(=O)(=O)Nc2cc(Sc3ncn[nH]3)c(O)c3ccccc23)cc1,18.6,42.6*,x,x,x
CCOC(=O)C1=C(COC(=O)c2sccc2C)NC(=O)NC1C (stereo not given),8.3,2.0,0.7,-3.0,-20.2
CC1CN(C(=O)CSc2nc(N)cc(N)n2)CC(C)O1 (stereo not given),3.1,0.5,-2.4,3.4,-1.9
COc1ccc2ccccc2c1C(O)c1nccn1C (stereo not given),21.1,21.2,64.1*,-6.6,-0.8
CCCCCCc1cc2cc(C(N)=O)c(=N)oc2cc1O,x,x,55.5*,-21.5,-7.1
CNC(=O)OCc1snc(-c2ccccc2)c1COC(=O)NC,6.4,1.0,x,x,x
CCOC(=O)c1nn(-c2ccc(OC)cc2)c(=O)c2c(N)scc12,2.3,0.1,28.3,-17.9,-9.9
Nc1nc(Cl)cc(N2CCC(c3cc(-c4ccc(Cl)cc4)n[nH]3)CC2)n1,45.2,28.6,18.6,53.6*,34.0*
CCn1c(O)c(N=NC(=O)CNC(=O)c2cccnc2)c2ccccc21,-0.4,0.8,x,x,x
CC(C)C(c1nnnn1C(C)(C)C)N1CCC(Cc2ccccc2)CC1 (stereo not given),23.4,-1.4,6.4,-4.7,41.8*
CC(C)(C)c1ccc(C(=O)NNc2cc(Cl)cc(Cl)c2)cc1,7.5,5.5,0.2,-21.0,5.3
C/C(=N/OCC(=O)NCCCCCCNC(=O)CO/N=C(/C)c1cccs1)c1cccs1,-6.0,5.5,70.6*,-13.8,-22.7
Cc1cn([C@H]2C[C@H](O)[C@@H](CCC(=O)NCc3ccc(N(C)C)cc3)O2)c(=O)[nH]c1=O,-3.0,-0.3,x,x,x
Nc1nonc1N/N=C/c1c(O)ccc2ccccc12,17.4,15.6,72.4,50.2*,23.5
O=C1C(Cl)=C(NS(=O)(=O)c2ccc([N+](=O)[O-])cc2)C(=O)c2ccccc21,-7.2,0.7,44.7*,-0.2,11.6
COc1ccc(Cl)cc1NC(=O)CN(C)C(=O)CCNC(=O)c1ccccc1OC,-5.2,2.5,24.0,0.3,-20.9
CCN1C(=O)c2cccc3c(S(=O)(=O)Nc4ccncc4)ccc1c23,x,x,18.1,-18.9,-1.9
